Bioassay records as filed in PubChem.
Rows were chosen to be rich in hits. Some 4.9% of all compounds tested hit in one or more screens of this group.
STAT1 act-1: STAT1 signaling activators, primary screen, cell-based, HTS, luciferase reporter | 2.6% of 200,000 active | activation (% of control), % at 5.5 µM | NIH 3T3 STAT1-luciferase reporter, IFN-gamma, luminescence; 100% = IFN-gamma alone, no compound | AID 932, 2007;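 active = activation above the screen-wide mean activation plus 3 SD, cut at about 130% in these data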;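 also: raw ratio to IFN-gamma control signal so 100% means no change and 0% no light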
APP 5'UTR act: activators of APP 5'UTR luciferase reporter, primary screen, SH-SY5Y cells | SH-SY5Y APP 5'UTR luciferase reporter, luminescence; zero percent = DMSO vehicle wells | activation, % at 2 µM | 1% of 190,000 active | AID 1276, 2008;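 active = activation above a set limit, based on mean plus 3 SD of controls, cut at about 140% in these data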
NF-kB expr up: activators of NF-kB expression in neurons, primary screen, cell-based, HTS; 1.6% of 190,000 active; fold change at 12.5 µM; human neuronal cells, NF-kB reporter expression; stronger effect = higher value; in the data active = fold change above about 3.3
STAT1 blocker: STAT1 signaling inhibitors, primary screen, cell-based, HTS, luciferase reporter; AID 920, 2007; 0.35% of 200,000 active; inhibition, % at 5.5 µM; NIH 3T3 STAT1-luciferase reporter, IFN-gamma, luminescence;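 active = inhibition above a set limit, the mean inhibition across all tested compounds plus 3 SD, cut at about 34% in these data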;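 also: 0% = IFN-gamma with DMSO and 100% = IFN-gamma with 300 µM nifuroxazide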
STAT3 act-1: IL-6 driven STAT3 reporter potentiators, primary screen, U3A cells, luciferase, luminescence, MLSCN library; IL-6 STAT3-luciferase reporter; 100% = signal with IL-6 EC80 alone; activation (% of control), % at 5.6 µM; 0.91% of 190,000 active;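 active = activation above the screen-wide mean of compound activation plus 3 SD, cut at about 130% in these data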;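 also: 0% = background luminescence of wells with medium and substrate only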
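system = STAT3-luciferase reporter U3A cells | reagent = IL-6 stimulus at 33 ng/mL final | timing = 1 h compound pre-exposure, 6 h IL-6 stimulation, 37 °C | measured by = luminescence | evaluation = % activation versus median of IL-6-stimulated wells | control set = IL-6-only wells as 100% reference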
STAT3 inh-1: IL-6 driven STAT3 reporter inhibitors, primary screen, U3A cells, luciferase, luminescence, MLSCN library; IL-6 STAT3-luciferase reporter; host cell line lacks STAT1; 0.89% of 190,000 active; inhibition, % at 5.5 µM;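 active = inhibition above the mean inhibition across all screened compounds plus 3 SD, cut at about 44% in these data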;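 also: 0% = DMSO only wells and 100% = 100 µM nifuroxazide control wells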
STAT3 inh-2: STAT3 reporter inhibitors, retest of hits, confirmation, U3A cells, luciferase, luminescence; shares compounds with STAT3 inh-1; IL-6 STAT3 luciferase reporter; cell line lacks STAT1; inhibition, % at 5.7 µM; 45% of 1,200 active;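 active = inhibition above the hit cutoff computed for the primary STAT3 screen, cut at about 44% in these data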;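 also: 0% = IL-6 plus DMSO and 100% = IL-6 plus nifuroxazide control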
NFkB inh 2: NF-kB reporter inhibitors in human cells, confirmation, counter-screen for STAT3 inhibitor project, cell-based, HEK293T, luciferase, TNF-alpha stimulus | inhibition, % at 5.7 µM | shares compounds with STAT3 inh-1 | 36% of 1,200 active | TNF-alpha induced;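 active = inhibition above the mean of solvent-only control wells plus 3 SD, cutoff set per campaign, cut at about 13% in these data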;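 also: 0% = TNF-alpha with DMSO and 100% = TNF-alpha with MG high control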
STAT1 inh STAT3c: STAT1 reporter inhibitors, IFN-gamma induced, confirmation, counter-screen for STAT3 inhibitor project, cell-based, NIH 3T3, luciferase luminescence. shares compounds with STAT3 inh-1. NIH 3T3 STAT1-luciferase reporter. inhibition, % at 5.7 µM. 27% of 1,200 active. AID 1317, 2008;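 active = inhibition above the mean plus 3 SD of solvent-only control wells, limit set per screening run, cut at about 16% in these data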;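 also: 0% = DMSO with IFN-gamma and 100% = nifuroxazide control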
STAT3 act-2: STAT3 reporter potentiators, retest of hits, confirmation, U3A cells, luciferase, luminescence. potentiation (% of control), % at 5.7 µM. AID 1267, 2008. shares compounds with STAT3 act-1. IL-6 potentiation; U3A cells lack STAT1; 100 means same as IL-6 alone. 64% of 1,200 active;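 active = percent activation of the STAT3 luciferase reporter above a set limit taken from the earlier primary screen, cut at about 130% in these data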;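 also: 0% = background signal of medium plus substrate and 100% = median of IL-6 with DMSO wells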
NFkB act 2: NF-kB reporter activators in human cells, counter-screen for STAT3 activator project; shares compounds with STAT3 act-1; NF-kappaB reporter activation; activation (% of control), % at 5.7 µM; 11% of 1,200 active; in the data active = activation above about 120%;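 also: reporter induced by TNF-alpha stimulation; 100% = median of stimulated DMSO wells and 0% = no signal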
STAT1 act-2: STAT1 reporter activators, IFN-gamma induced, counter-screen for STAT3 activator project, cell-based, NIH 3T3, luciferase luminescence; shares compounds with STAT3 act-1; NIH 3T3 STAT1-luciferase reporter; activation (% of control), % at 5.7 µM; 13% of 1,200 active; AID 1318, 2008;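 active = activation above the solvent-only control well mean plus 3 SD, set per screening run, cut at about 120% in these data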;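 also: 100% = IFN-gamma with DMSO median signal so 100% means no change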
* marks the source's active call; other numbers are inactive results.

Results for Cc1ccc(OP(=O)(NCc2ccccc2)Oc2ccc(C)cc2)cc1 ?
STAT1 act-1: 111; APP 5'UTR act: 3; NF-kB expr up: 0.89; STAT1 blocker: -12; STAT3 act-1: 97; STAT3 inh-1: 8

How did CCn1ccnc1CN1CCCC(C(=O)c2cc(F)ccc2OC)C1 (stereo unspecified) do in these assays?
STAT1 act-1: 87; APP 5'UTR act: -10; NF-kB expr up: 0.95; STAT1 blocker: 13; STAT3 act-1: 94; STAT3 inh-1: 12

What do the screens show for `Cc1oc(-c2ccccc2F)nc1CS(=O)CC(=O)N1CCC2(CC1)OCCO2` (stereo unspecified)?
STAT1 act-1: 105; APP 5'UTR act: -29; NF-kB expr up: 1.4; STAT1 blocker: -6; STAT3 act-1: 101; STAT3 inh-1: 4

What do the screens show for `Cn1cnc([N+](=O)[O-])c1Sc1ccc([N+](=O)[O-])cc1`?
STAT1 act-1: 108; APP 5'UTR act: -16; NF-kB expr up: 1.7; STAT1 blocker: -9; STAT3 act-1: 100; STAT3 inh-1: 8

Results for C=CCN(CC=C)Cc1c[nH]c2ccccc12 ?
STAT1 act-1: 100; APP 5'UTR act: 12; NF-kB expr up: 1.2; STAT1 blocker: 0; STAT3 act-1: 147*; STAT3 inh-1: -46; STAT3 act-2: 134*; NFkB act 2: 107; STAT1 act-2: 84

What do the screens show for `CC(C)n1c(=O)c(C=Nc2cccc([N+](=O)[O-])c2)c(O)n(CCc2ccccc2)c1=O`?
STAT1 act-1: 96; APP 5'UTR act: 1; NF-kB expr up: 1.1; STAT1 blocker: 4; STAT3 act-1: 137*; STAT3 inh-1: -47; STAT3 act-2: 139*; NFkB act 2: 103; STAT1 act-2: 104

Results for Cc1nn(Cc2ccccc2)c(C)c1C(=O)OCC(=O)Nc1ccccc1SCC#N ?
STAT1 act-1: 90; APP 5'UTR act: 17; NF-kB expr up: 1.1; STAT1 blocker: 11; STAT3 act-1: 138*; STAT3 inh-1: -34; STAT3 act-2: 118; NFkB act 2: 106; STAT1 act-2: 91

How did CCCCn1c(C)c(C(=O)O)c2cc(OC)ccc21 do in these assays?
STAT1 act-1: 99; APP 5'UTR act: 14; NF-kB expr up: 1.1; STAT1 blocker: 1; STAT3 act-1: 60; STAT3 inh-1: 52*; STAT3 inh-2: 35; NFkB inh 2: -9; STAT1 inh STAT3c: -18

How did Cc1ccc(C(=O)n2cc(CCN3CCS(=O)(=O)CC3)c3ccccc32)cc1 do in these assays?
STAT1 act-1: 98; APP 5'UTR act: 14; NF-kB expr up: 0.89; STAT1 blocker: 2; STAT3 act-1: 93; STAT3 inh-1: 10

Results for CCOC(=O)C1CCN(C=C2C(=O)N(C)C(=S)N(C)C2=O)CC1 ?
STAT1 act-1: 101; APP 5'UTR act: -5; NF-kB expr up: 0.9; STAT1 blocker: -2; STAT3 act-1: 93; STAT3 inh-1: 7

How did COc1ccc2c(c1)CC1(CN2C)C(=O)NC(=O)N(c2ccc(F)cc2)C1=O (stereo unspecified) do in these assays?
STAT1 act-1: 99; APP 5'UTR act: 20; NF-kB expr up: 1.1; STAT1 blocker: 1; STAT3 act-1: 150*; STAT3 inh-1: -58; STAT3 act-2: 134*; NFkB act 2: 104; STAT1 act-2: 108

How did CN1C(=O)C(Cc2cccc3ccccc23)C(=O)N(C)C1=O do in these assays?
STAT1 act-1: 98; APP 5'UTR act: 20; NF-kB expr up: 0.8; STAT1 blocker: 2; STAT3 act-1: 101; STAT3 inh-1: 1

How did CC1=NN(c2ccccc2)C(=O)C1/C=C1\C(=O)NC(=O)N(c2cc(C)cc(C)c2)C1=O (stereo unspecified) do in these assays?
STAT1 act-1: 94; APP 5'UTR act: 7; NF-kB expr up: 1.1; STAT1 blocker: 0; STAT3 act-1: 159*; STAT3 inh-1: -68; STAT3 act-2: 142*; NFkB act 2: 105; STAT1 act-2: 103

How did CC1(C)CC(n2[nH]c(=O)c3c2NC(=O)CSC3c2ccc(F)cc2)CCO1 (stereo unspecified) do in these assays?
STAT1 act-1: 95; APP 5'UTR act: -14; NF-kB expr up: 1; STAT1 blocker: 7; STAT3 act-1: 96; STAT3 inh-1: 11

How did CSc1ccc(CN2CCN(C(=O)COc3cccc(C)c3)CC2)cc1 do in these assays?
STAT1 act-1: 98; APP 5'UTR act: -9; NF-kB expr up: 1.3; STAT1 blocker: -1; STAT3 act-1: 97; STAT3 inh-1: 8

What do the screens show for `CCCCN1C(=O)NC(=O)C2(Cc3c(nc4ccccn4c3=O)N3CCc4ccccc4C32)C1=O` (stereo unspecified)?
STAT1 act-1: 101; APP 5'UTR act: 7; NF-kB expr up: 0.54; STAT1 blocker: -1; STAT3 act-1: 142*; STAT3 inh-1: -44; STAT3 act-2: 143*; NFkB act 2: 106; STAT1 act-2: 103

Results for C[C@H]1CCC[C@@H](O)CCC/C=C/c2cc(O)cc(O)c2C(=O)O1 ?
STAT1 act-1: 108; APP 5'UTR act: -3; NF-kB expr up: 1.3; STAT1 blocker: -9; STAT3 act-1: 54; STAT3 inh-1: 60*; STAT3 inh-2: 48*; NFkB inh 2: 9; STAT1 inh STAT3c: -1

Results for O=C1N(CN2CCOCC2)c2ccccc2C1(O)c1c[nH]c2ccccc12 (stereo unspecified) ?
STAT1 act-1: 102; APP 5'UTR act: 3; NF-kB expr up: 0.98; STAT1 blocker: -2; STAT3 act-1: 136*; STAT3 inh-1: -40; STAT3 act-2: 121; NFkB act 2: 100; STAT1 act-2: 98
